ChEMBL document CHEMBL3745596, “Chlorophenoxy aminoalkyl derivatives as histamine H(3)R ligands and antiseizure agents” (Bioorg Med Chem, 2016)
The source made the active and inactive calls.

Legend:
Mus musculus [1] = experiment: Anticonvulsant activity in ip dosed CF1 albino mouse assessed as protection against maximal electroshock-induced seizure after 0.25 hrs; format: functional
Summary of the method: (§1)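 Male CF-1 mice dosed ip as suspension in 0.5% methylcellulose. Corneal electrodes deliver 60 Hz alternating current, 50 mA for […], after a drop of 0.5% tetracaine HCl in 0.9% NaCl per eye. Protection means abolition of hindlimb tonic extension; scored as protected/tested, or ED50 with 95% confidence interval.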

Rattus norvegicus [2] = experiment: Neurotoxicity in Sprague-Dawley rat at 30 mg/kg, ip after 2 hrs by rotarod test; format: toxicity, organism-based; conditions: in vivo
Summary of the method: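 Male Sprague–Dawley rats given compound ip as a suspension in 0.5% methylcellulose, groups of four. Rotarod: 1 inch knurled rod at 6 rpm; three falls within 1 min counts as neurotoxic. Scored as number toxic/number tested at pretreatment times between 0.25 and 4 h, or at the stated time.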

Rattus norvegicus [3] = experiment: Anticonvulsant activity in Sprague-Dawley rat assessed as protection against pilocarpine-induced convulsive status epilepticus at 50 mg/kg, ip; format: functional, organism-based
Summary of the method: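 Male Sprague Dawley rats (150–180 g) dosed ip, pilocarpine 50 mg/kg ip given; compound dosed immediately at first behavioral Stage 3 seizure or 30 min later. Number protected from Racine Stage 3 or greater seizures recorded.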

Mus musculus [4] = experiment: Neurotoxicity in CF1 albino mouse at 30 mg/kg, ip after 0.25 to 4 hrs by rotarod test; format: toxicity, organism-based; conditions: in vivo
Summary of the method: (§2)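 Rotarod neurotoxicity in male albino CF-1 mice dosed ip with compound suspended in 0.5% methylcellulose. Animal placed on a 1 inch diameter knurled plastic rod rotating at 6 rpm. Neurotoxicity scored when the animal falls off three times within 1 min. Readout is number of animals toxic/number tested at the stated time after dosing. TD50 with 95% confidence interval from the quantitative study.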

Rattus norvegicus [5] = experiment: Anticonvulsant activity in Sprague-Dawley rat assessed as protection against maximal electroshock-induced seizure at 30 mg/kg, ip after 1 hr; format: functional, organism-based
Mus musculus [6] = experiment: Analgesic activity in mouse assessed as inhibition of formalin-induced paw licking behavior at 16 mg/kg, ip after 0.25 hrs; format: functional, organism-based
Summary of the method: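 Male albino mice, ip in 0.5% methylcellulose; 0.5% formalin injected sub-dermally into right hindpaw plantar surface 0.25 h after dosing. Paw licking observed for the first 2 min of each 5-min epoch up to 40 min after dosing; cumulative licking duration compared with vehicle-pretreated group, acute and inflammatory phases.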

Mus musculus [7] = experiment: Neurotoxicity in CF1 albino mouse assessed as unable to grasp rotarod and death at 300 mg/kg, ip after 0.5 hrs by rotarod test; format: toxicity, organism-based; conditions: in vivo
Summary of the method: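 Male albino CF-1 mice dosed ip with compound suspended in 0.5% methylcellulose, then placed on a 1-inch knurled plastic rod turning at 6 rpm. A fall three times within 1 min counted as neurotoxicity. Observations were made at 0.5 h and 4 h after dosing. Result given as animals showing toxicity per animals tested, with the kind of toxicity recorded.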

Rattus norvegicus [8] = experiment: Anticonvulsant activity in ip dosed Sprague-Dawley rat assessed as protection against maximal electroshock-induced seizure after 1 hr; format: functional
Mus musculus [9] = experiment: Anticonvulsant activity in CF1 albino mouse assessed as protection against maximal electroshock-induced seizure at 30 mg/kg, ip after 4 hrs; format: functional, organism-based; summary of the method: as §1
Mus musculus [10] = experiment: Neurotoxicity in CF1 albino mouse at 100 mg/kg, ip after 4 hrs by rotarod test; format: toxicity, organism-based; conditions: in vivo; summary of the method: as §2
Mus musculus [11] = experiment: Anticonvulsant activity in ip dosed CF1 albino mouse assessed as protection against subcutaneous pentetrazole-induced seizure after 0.25 hrs; format: functional
Summary of the method: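 Male CF-1 mice, ip in 0.5% methylcellulose; pentetrazole at CD97 (85 mg/kg) injected subcutaneously in a loose fold of neck skin. Observed 30 min; absence of even a threshold seizure (single clonic spasm lasting at least 5 s) counted as protection. Scored protected/tested, or ED50.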

Mus musculus [12] = experiment: Neurotoxicity in CF1 albino mouse at 3 mg/kg, ip after 0.5 hrs by rotarod test; format: toxicity, organism-based; conditions: in vivo; summary of the method: as §2
Rattus norvegicus [13] = experiment: Anticonvulsant activity in Sprague-Dawley rat assessed as protection against maximal electroshock-induced seizure at 30 mg/kg, ip after 0.5 hrs; format: functional, organism-based
Mus musculus [14] = experiment: Neurotoxicity in CF1 albino mouse at 30 mg/kg, ip after 4 hrs by rotarod test; format: toxicity, organism-based; conditions: in vivo; summary of the method: as §2

CC1CCCN(CCCCCCCOc2ccc(Cl)cc2)C1.O=C(O)C(=O)O (centres undefined)
ED50 (Mus musculus [1]): 16.1 mg/kg | Activity (Rattus norvegicus [2]): Non-toxic | Activity (Rattus norvegicus [3]): inactive | Activity (Mus musculus [4]): Non-toxic | Activity (Rattus norvegicus [5]): Active | Activity (Mus musculus [6]): inactive | Activity (Mus musculus [7]): Toxic | ED50 (Rattus norvegicus [8]): 13.2 mg/kg | Activity (Mus musculus [9]): Active | Activity (Mus musculus [10]): Non-toxic | ED50 (Mus musculus [11]): > 47 mg/kg | Activity (Mus musculus [12]): Non-toxic | Activity (Rattus norvegicus [13]): Active | Activity (Mus musculus [14]): Non-toxic
